DENV2 CPE: inhibitors of DENV2 cytopathic effect | DENV2-infected cells, cytopathic effect rescue, plate reader | CPE inhibition, % at 9.99 µM | actives 1.7% (n = 350,000) | AID 651640; in the data active means CPE inhibition above about 20%, passing the limit was not always enough; inconclusive means no clear call, values can overlap the other calls; tested in BHK-21 cells
Casp6 inh: inhibitors of human caspase-6; actives 0.53% (n = 350,000); P55212; purified caspase-6, Z-VEID-R110 cleavage fluorescence; inhibition, % at 12.5 µM;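 active means mean inhibition across replicates at least about 35%, with every replicate also reaching that limit, limit read from the data; inconclusive means only one of the two criteria met; inactive means neither criterion met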
Target sequence (P55212 24-179 limits assumed): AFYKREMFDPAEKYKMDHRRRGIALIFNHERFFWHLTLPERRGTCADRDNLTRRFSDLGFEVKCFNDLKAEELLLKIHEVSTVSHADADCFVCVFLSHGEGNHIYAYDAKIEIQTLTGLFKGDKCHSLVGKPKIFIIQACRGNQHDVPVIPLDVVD
Target sequence (P55212 194-293 limits assumed): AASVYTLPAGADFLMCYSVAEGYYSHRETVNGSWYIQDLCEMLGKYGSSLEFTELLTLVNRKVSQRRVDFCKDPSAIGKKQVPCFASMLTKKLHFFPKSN
XiGFP reactiv: reactivates the inactive X chromosome in mouse fibroblasts; XiGFP mouse fibroblasts, % GFP-positive cells imaging, 3 d; cells co-treated with 5-aza-dC sensitizer; scaled so ellipticine positive control = 100%; activation, % at 7.58 µM; actives 0.055% (n = 360,000);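 active means mean normalized replicate activation at least 10% and every replicate at or above 10%; inconclusive means only one of the two criteria met; inactive means mean below 10% and not all replicates reach 10%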
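Assay system – SV40-immortalized XiGFP fibroblast cells, line 68-5-11 · Buffer or medium – DMEM supplemented with 5-aza-dC as sensitizing agent · Dosing – one concentration, pinned · Benchmarks – positive control ellipticine, 6 µM final · Times – 3 days compound exposure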
CaV13 FRET inh: Disruptors of the CACNA1D IQ motif to Ca2+-dependent inactivation inhibitor domain association, primary screening, Förster resonance energy transfer in intact living …. HEK cells, CFP/YFP FRET ICDI-IQ, plate reader, 10 min; percent FRET-ratio fall versus neutral wells. actives 0.098% (n = 340,000). inhibition, % at 12.3 µM. AID 743397;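 active means mean replicate inhibition of at least 30% and at least 1% of replicates passing that level; inconclusive means only one of the two criteria is met; inactive means neither criterion is met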
FN deposit inh: fibronectin deposition inhibition; inhibition, % at 12.6 µM; AH1F fibroblasts, Alexa488-fibronectin deposition fluorescence, overnight; actives 0.086% (n = 350,000); AID 743247;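 active means mean inhibition across replicates of 30% or more, regardless of how many single replicates reach that level; inconclusive means mean under 30% yet at least half of replicates reach 30%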
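Material: AH1F fibroblasts assembling fluorescent fibronectin matrix; amount: 10000 AH1F cells/well; medium: DMEM, 2% serum; reagent: Alexa488-fibronectin, 24 nM final in well; dosing: single compound dose, delivered by pin transfer; incubation: 1 h adhesion, overnight exposure; detection: fluorescence after three HBSS washes, excitation 485 nm, emission 525 nm; measure: fibronectin deposition inhibition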
A number is an active result; 0 = inactive; ? = inconclusive; - = not tested or not shown. Hits are enriched below; roughly 2% of the tested compounds scored in any of these assays.

SMILES	DENV2 CPE	Casp6 inh	XiGFP reactiv	CaV13 FRET inh	FN deposit inh
Cc1ccc(S(=O)(=O)Nc2ccc3c(c2)C(=O)N([C@@H](C)CO)C[C@@H](C)[C@H](CN(C)Cc2ccc(C(=O)O)cc2)OCCCC[C@H](C)O3)cc1	0	0	0	-	0
Cc1cc(C(=O)Nc2cccc3c2O[C@@H](CN(C)Cc2ccc(Cl)c(Cl)c2)[C@@H](C)CN([C@H](C)CO)C3=O)n(C)n1	0	0	0	-	0
CO[C@@H]1CN(C)C(=O)c2cc(NC(=O)NC(C)C)ccc2OC[C@H](C)N(Cc2ccccn2)C[C@@H]1C	73.5	0	0	-	0
NCCc1c(-c2ccccc2)n(-c2ccccc2)c2ccccc12	0	0	0	0	44
C[C@@H]1CN([C@@H](C)CO)C(=O)Cc2cc(NS(=O)(=O)c3ccccc3)ccc2O[C@@H]1CN(C)Cc1ccc(-c2ccccc2)cc1	44	0	0	-	-
COc1ccc(CCNC2CC(=O)N(C3CCCCC3)C2=O)cc1OC (stereo not drawn)	26	0	0	0	0
Cc1noc(C)c1S(=O)(=O)N(CC(=O)N1CCCCCC1)c1ccc(C(C)C)cc1	0	0	0	51	0
CC(C)(C)OC(=O)CNC(=O)c1[nH]cnc1C(=O)N[C@@H](Cc1ccccc1)C(=O)OC(C)(C)C	54.0	0	0	0	0
O=C(NCCCCNC(=O)c1cccnc1Cl)c1cccnc1Cl	68.7	0	0	0	0
CCCNC(=O)N1C[C@@H](O)COC[C@H]2O[C@@H](CC(=O)NCc3ccncn3)CC[C@@H]21	0	0	0	-	0
CCC(=O)N1[C@H](CO)[C@H](c2ccc(-c3ccccc3OC)cc2)C12CN(C(C)=O)C2	0	0	0	-	-
CO[C@H]1CN(C)C(=O)c2cc(NS(=O)(=O)c3ccc(C)cc3)ccc2OC[C@@H](C)N(Cc2nccs2)C[C@H]1C	0	0	0	-	0
CCOC(=O)[C@]12CCCC=C1N(CCC1=CCCCC1)C(=O)[C@H](CC(=O)NCc1cccc3ccccc13)C2	22	0	0	0	0
COc1ccc(NC(=O)Nc2ccc3c(c2)C(=O)N([C@@H](C)CO)C[C@@H](C)[C@@H](CN(C)C(=O)Nc2cccc4ccccc24)OCCCC[C@H](C)O3)cc1	0	0	0	-	0
COCCCn1c(=N)c(C(N)=S)cc2c(=O)n3cccc(C)c3nc21	0	0	0	0	0
COCC#Cc1ccc([C@@H]2[C@H]3CN(C(=O)Nc4ccc(F)cc4)CC(=O)N3[C@H]2CO)cc1	0	0	0	-	-
CC(=O)NC[C@H]1[C@@H](c2ccc(-c3ccccc3F)cc2)[C@@H](CO)N1C(C)=O	41	0	0	-	0
Cc1ccc(NC(=O)[C@H](NC(=O)[C@@H]2Cc3ccccc3CN2)c2ccccc2)cc1	0	0	0	0	0
O=C(NCC1COc2ccccc2O1)c1ccc(F)c(S(=O)(=O)N2CCOCC2)c1 (stereo not drawn)	0	52.0	0	0	0
C[C@H]1CN([C@@H](C)CO)C(=O)c2cccc(NS(=O)(=O)c3cn(C)cn3)c2O[C@@H]1CN(C)C(=O)NC1CCCCC1	?	0	0	-	0
C[C@@H]1CCCCO[C@@H](CN(C)C)[C@H](C)CN([C@@H](C)CO)C(=O)c2cc(NC(=O)Nc3ccc(F)cc3)ccc2O1	-	-	0	-	-
CC(C)NC(=O)Nc1ccc2c(c1)C(=O)N([C@H](C)CO)C[C@@H](C)[C@H](CN(C)Cc1ccc(C(F)(F)F)cc1)OCCCC[C@@H](C)O2	32	0	0	-	0
CCN(CC)c1ccc(/C=C/c2cc(-c3ccccc3)c3ccccc3n2)cc1	0	0	95	0	0
CC(C)CC#Cc1cnc2c(c1)C(=O)N([C@@H](C)CO)C[C@@H](C)[C@@H](CN(C)C(=O)Cc1ccncc1)O2	28	0	0	-	-
O=C(c1ccccc1)N1CC[C@@H]2[C@@H](CO)Nc3ccc(C#Cc4cccc(F)c4)cc3[C@@H]21	23.3	-	0	-	0
SMILES	DENV2 CPE	Casp6 inh	XiGFP reactiv	CaV13 FRET inh	FN deposit inh
CCc1ccc2cc(C)cc(C)c2n1	34.1	0	0	0	0
C[C@@H]1CN([C@H](C)CO)C(=O)c2cc(C#CC3CC3)cnc2O[C@@H]1CN(C)C(=O)c1ccncc1	-	-	0	-	-
C[C@@H]1CN([C@H](C)CO)C(=O)c2cc(NC(=O)Nc3ccc(C(F)(F)F)cc3)ccc2O[C@H]1CN(C)S(=O)(=O)c1ccccc1	33.1	0	0	0	0
COc1cc(CCCN[C@H](CN)Cc2ccccc2)cc(OC)c1OC	-	-	0	0	0
CCOC(=O)[C@]12CCC=C1N(Cc1ccc3c(c1)OCO3)C(=O)[C@H](CC(=O)NCCCCc1ccccc1)C2	0	0	0	0	0
C[C@@H]1CN([C@@H](C)CO)C(=O)c2cccc(NC(=O)c3ccc(-c4nccs4)cc3)c2O[C@@H]1CN(C)S(C)(=O)=O	24.0	0	0	-	-
O=C(Cc1ccc2c(c1)OCO2)NN=Cc1ccc([N+](=O)[O-])o1	60.7	0	0	0	0
COc1ccc(NC(=O)N(C)C[C@@H]2Oc3ccc(NS(=O)(=O)c4ccc(C)cc4)cc3CC(=O)N([C@@H](C)CO)C[C@@H]2C)cc1	-	-	0	-	-
CC(Sc1nnnn1-c1ccc(O)cc1)C(=O)NC1CCCCC1C (stereo not drawn)	34.3	0	0	0	0
CCN1[C@H](C(=O)NCCCN(C)C)[C@@H](CO)[C@@H]2Cn3c(ccc(-c4cccc(F)c4)c3=O)[C@@H]21	80.5	0	0	-	-
Cc1ccc(S(=O)(=O)N(C)C[C@@H]2OCCCC[C@H](C)Oc3ccc(NC(=O)NC(C)C)cc3C(=O)N([C@H](C)CO)C[C@@H]2C)cc1	0	0	0	-	0
COc1ccc(NC(=O)N[C@H]2CC[C@H](CCn3cc(-c4ccccc4)nn3)O[C@@H]2CO)cc1	37.0	0	0	-	-
COc1ccc(NC(=O)N[C@H]2CC[C@H](CCn3cc(C4(O)CCCC4)nn3)O[C@@H]2CO)cc1	0	0	0	-	0
C[C@@H]1CN([C@H](C)CO)C(=O)Cc2cc(NC(=O)Nc3ccc(C(F)(F)F)cc3)ccc2O[C@@H]1CN(C)S(=O)(=O)c1cccs1	26.9	0	0	-	-
Cc1ccsc1C(=O)OCC(=O)N(C)c1c(N)n(Cc2ccccc2)c(=O)[nH]c1=O	0	0	0	0	0
COc1ccc(C(CNS(=O)(=O)c2ccc(NC(C)=O)c(OC)c2)N2CCCC2)cc1 (stereo not drawn)	35.8	0	0	0	0
Cc1noc(C)c1NC(=O)Nc1ccc2c(c1)C(=O)N([C@H](C)CO)C[C@@H](C)[C@H](CN(C)S(=O)(=O)c1ccccc1)OCCCC[C@H](C)O2	0	0	0	-	0
Cc1ccccc1C1=C/C(=C(\SS/C(C(=O)c2ccc(OCC(=O)O)c(Cl)c2Cl)=C2\C=C(c3ccccc3C)SS2)C(=O)c2ccc(OCC(=O)O)c(Cl)c2Cl)SS1	0	46	0	0	0
C[C@H]1CN([C@@H](C)CO)C(=O)c2cccc(NC(=O)CCCCCC(=O)Nc3ccccc3N)c2O[C@H]1CN(C)C(=O)Nc1ccc(C(F)(F)F)cc1	0	0	0	-	-
Cc1ccc2c(c1)N(C(=O)CCC(=O)NCCCN1CCOCC1)CC(C)O2 (stereo not drawn)	0	0	0	47.5	0
O=C(NC(c1ccc(Cl)cc1)c1cnccn1)C1CCN(Cc2ccc(Oc3ccccc3)cc2)CC1 (stereo not drawn)	84.3	0	0	0	0
CO[C@@H]1CN(C)C(=O)c2cc(NC(C)=O)ccc2OC[C@H](C)N(Cc2ccccn2)C[C@@H]1C	0	0	0	-	0
COc1ccc(S(=O)(=O)Nc2ccc3c(c2)C(=O)N([C@@H](C)CO)C[C@@H](C)[C@@H](CN(C)S(=O)(=O)c2ccccc2)OCCCC[C@H](C)O3)cc1	21.2	0	0	-	-
C[C@H]1CN(C)C(=O)Cc2ccccc2O[C@@H]1CN(C)S(C)(=O)=O	-	-	0	-	0
C[C@H]1CC=CC[C@H](c2ccc3c(c2)OCO3)NC(=O)[C@@H](Cc2ccccc2)N(C)C(=O)c2ccccc2O1 (mixture of isomers)	-	-	0	-	0

Bioassay records deposited in PubChem BioAssay by Broad Institute.
